The half-life is the time needed for the level to fall by half in the phase considered. A lower half-life goes with rapid decline.

In series [1] the test system is Felis catus. Briefly: acetylcholine antagonist effect of compound on cat blood pressure at concentration 5.7*10e-8 mol/kg in 1 min. Type of series: functional. The gist of the method:
(§1)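 Adult cats under ip α-chloralose (80 mg/kg) plus pentobarbitone (6 mg/kg), bilaterally vagotomized and artificially respired. Carotid blood pressure was recorded. An iv acetylcholine dose giving 70–80% of maximal vasodepressor response was used. After iv test drug, acetylcholine responses were checked at 1 min and then every 2–3 min and expressed as % of control. Doses were given in mol/kg, escalating after recovery.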

For series [2], the species on record is Cavia porcellus. Briefly: Anticholinergic activity was measured by the guinea pig ileum test. It is filed as functional. To be noted: read-out: pA2 (converted). The gist of the method: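 Guinea pig whole ileum strips in McEwan's solution, gassed with O2/CO2 95:5, 37 °C organ bath, 1 g tension. Cumulative acetylcholine concentration-response curves were run to constancy, then repeated after 15–20 min equilibration with increasing antagonist concentrations. Mean curves gave dose ratios, from which competitive antagonism and pA2 were derived.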

The species named for series [3] is Felis catus. As to the kind of experiment: acetylcholine antagonist effect of compound on cat blood pressure at concentration 5.7*10e-7 in 18 min. Type of series: functional. The gist of the method: as §1
Series [4] is filed under the species Felis catus. Briefly: acetylcholine antagonist effect of compound on cat blood pressure at concentration 5.7*10e-7 in 37 min. Type of series: functional. Put shortly:
as §1

The species named for series [5] is Felis catus. Briefly: acetylcholine antagonist effect of compound on cat blood pressure at concentration 5.7*10e-7 in 22 min. Type of series: functional. Put shortly: as §1
The species named for series [6] is Felis catus. Briefly: acetylcholine antagonist effect of compound on cat blood pressure at concentration 5.7*10e-8 in 7 min. It is filed as functional. Put shortly:
(§2)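 Adult cats anesthetized ip with α-chloralose (80 mg/kg) plus sodium pentobarbitone (6 mg/kg), bilaterally vagotomized, artificially respired. Carotid arterial pressure recorded. Drugs given iv via brachial vein. Acetylcholine dose giving 70-80% of maximal vasodepressor response used throughout. Test drug injected, acetylcholine response checked 1 min later, then every ~2-3 min. Value is % of control vasodepressor response to acetylcholine.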

The species entered for series [7] is Felis catus. Briefly: acetylcholine antagonist effect of compound on cat blood pressure at concentration 5.7*10e-8 in 5 min. It is filed as functional. The gist of the method:
as §2

The species named for series [8] is Felis catus. As to the kind of experiment: acetylcholine antagonist effect of compound on cat blood pressure at concentration 5.7*10e-7 in 12 min. Type of series: functional. Put shortly: as §1
For series [9], the species on record is Felis catus. Briefly: acetylcholine antagonist effect of compound on cat blood pressure at concentration 5.7*10e-7 in 27 min. It is filed as functional. Put shortly:
as §1

Series [10] can be described thus: Half life period was measured at 7.4 pH from d[acid]/dt. Type of series: ADME. To be noted: pH 7.4. Put shortly:
(§3)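 Chemical hydrolysis in 0.5 M potassium phosphate, pH 7.4, 37 °C. Rate was followed by appearance of the acid product or loss of the quaternary salt. Where salt contained amine hydrochloride, initial concentration was taken from final acid after complete hydrolysis. Half-life was estimated from both where resolved.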

The species named for series [11] is Felis catus. Briefly: acetylcholine antagonist effect of compound on cat blood pressure at concentration 5.7*10e-8 in 9 min. Type of series: functional. Put shortly:
as §2

For series [12], the species on record is Felis catus. As to the kind of experiment: acetylcholine antagonist effect of compound on cat blood pressure at concentration 5.7*10e-8 in 3 min. It is filed as functional. The gist of the method: as §1
The species entered for series [13] is Felis catus. As to the kind of experiment: acetylcholine antagonist effect of compound on cat blood pressure at concentration 5.7*10e-7 in 6 min. Type of series: functional. Put shortly: as §1
Series [14] can be described thus: The hydrolytic kinetics expressed as Kobs was measured at 7.4 pH at 37 degree C. It is filed as ADME. Conditions: pH 7.4. The gist of the method: as §3
The species entered for series [15] is Felis catus. As to the kind of experiment: acetylcholine antagonist effect of compound on cat blood pressure at concentration 5.7*10e-7 in 3 min. It is filed as functional. The gist of the method:
as §1

Series [16] is filed under the species Felis catus. As to the kind of experiment: acetylcholine antagonist effect of compound on cat blood pressure at concentration 5.7*10e-7 in 1 min. Type of series: functional. The gist of the method: as §1
The species named for series [17] is Felis catus. As to the kind of experiment: acetylcholine antagonist effect of compound on cat blood pressure at concentration 5.7*10e-7 in 31 min. Type of series: functional. The gist of the method: as §1
For series [18], the species on record is Felis catus. As to the kind of experiment: acetylcholine antagonist effect of compound on cat blood pressure at concentration 5.7*10e-7 in 15 min. It is filed as functional. Put shortly:
as §1

The species named for series [19] is Felis catus. As to the kind of experiment: acetylcholine antagonist effect of compound on cat blood pressure at concentration 5.7*10e-7 in 25 min. Type of series: functional. The gist of the method: as §1
Series [20] is filed under the species Felis catus. Briefly: acetylcholine antagonist effect of compound on cat blood pressure at concentration 5.7*10e-7 in 10 min. It is filed as functional. The gist of the method:
as §1

The species named for series [21] is Felis catus. As to the kind of experiment: acetylcholine antagonist effect of compound on cat blood pressure at concentration 5.7*10e-7 in 29 min. It is filed as functional. Put shortly:
as §1

For series [22], the species on record is Felis catus. Briefly: acetylcholine antagonist effect of compound on cat blood pressure at concentration 5.7*10e-7 in 17 min. Type of series: functional. Put shortly:
as §1

The species entered for series [23] is Felis catus. As to the kind of experiment: acetylcholine antagonist effect of compound on cat blood pressure at concentration 5.7*10e-8 in 4 min. Type of series: functional. The gist of the method:
as §2

The species named for series [24] is Felis catus. As to the kind of experiment: acetylcholine antagonist effect of compound on cat blood pressure at concentration 5.7*10e-7 in 4 min. Type of series: functional. Put shortly:
as §1

Series [25] is filed under the species Felis catus. Briefly: acetylcholine antagonist effect of compound on cat blood pressure at concentration 5.7*10e-7 in 21 min. Type of series: functional. The gist of the method: as §1
Series [26] is filed under the species Felis catus. Briefly: acetylcholine antagonist effect of compound on cat blood pressure at concentration 5.7*10e-7 in 13 min. Type of series: functional. Put shortly:
as §1

Turning to `CC[N+](CC)(CC)COC(=O)C(c1ccccc1)C1CCCC1.[Cl-]` (configuration not stated), the Response in series [1] is reported as 0%; in [3] it was 55%; in [4], 100%; in [5], 65%; in series [6] it was 82%; in series [7] it was 55%. Also, the Response is 18% in series [8]; 73% in series [9]; 100% in series [11]; 18% in series [12]; 0% in [13]; 0% in series [15]. The Response is reported as 0% in series [16], 95% in series [17] and 36% in series [18]. Further, the Kb in series [2] was 7.94 nM. In series [10], the half-life is 32 h. Also, the K obs in series [14] came out at 0.000361 min⁻¹.

Take `C[N+]1(COC(=O)C(c2ccccc2)C2CCCC2)CCOCC1.[Cl-]` (configuration not stated): the Response is 0% in series [1]; 82% in series [19]; 23% in [20]; 100% in series [21]; 59% in series [22]; 82% in [23]. For the same compound, the Response in series [7] is 90%; in [24] it was 0%; in series [11] it was 100%; in [12] it was 45%; in [13], 0%; in series [16] it was 0%. The Response is 73% in series [25] and 50% in series [26].
